pIC50: −log10 of the molar value. Active and inactive are the calls of the source. The rule behind the calls is not given here.
Key:
[1] = test system: Rtt109 (Saccharomyces cerevisiae); test: Inhibition of Vps75-stimulated recombinant Saccharomyces cerevisiae 6xHis-tagged histone acetyltransferase Rtt109 using H3n21 peptide and acetyl-coenzyme A as substrate assessed as release of CoA at 0.3 to 10 uM preincubated for 5 mins with H3n21 followed by acetyl-coenzyme A addition measured …
[2] = test system: Rtt109 (Saccharomyces cerevisiae); test: Inhibition of Vps75-stimulated recombinant Saccharomyces cerevisiae 6xHis-tagged histone acetyltransferase Rtt109 using H3n21 peptide and acetyl-coenzyme A as substrate assessed as release of CoA at 0.1 to 1 uM preincubated for 5 mins with H3n21 followed by acetyl-coenzyme A addition measured after …
[3] = biological target: Histone acetyltransferase p300 (Homo sapiens) (UniProt Q09472); test: Inhibition of N-terminal 6xHis-Flag epitope-tagged histone acetyltransferase p300 catalytic domain (1195 to 1810) (unknown origin) expressed in Escherichia coli BL21 using acetyl-coenzyme A as substrate assessed as release of coenzyme A incubated for 5 mins prior to acetyl-coenzyme A addition measured every 2 mins for 10 mins by ThioGlo1 assay
Method in brief: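 p300 (15 µg/ml) or Gcn5 (3.1 µg/ml, 61 nM) with 15 µM H3n21 peptide. Pre-incubated 5 min at 30°C with compound (up to 100 µM) or DMSO. Started with 30 µM acetyl-CoA. Released CoA quantified every 2 min over the first 10 min. Rates from linear regression of product versus time.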

[4] = biological target: Histone acetyltransferase p300 (Homo sapiens) (UniProt Q09472); test: Inhibition of N-terminal 6xHis-Flag epitope-tagged histone acetyltransferase p300 catalytic domain (1195 to 1810) (unknown origin) expressed in Escherichia coli BL21 using (H3-H4)2 peptide and acetyl-coenzyme A as substrate assessed as inhibition of lysine acetylation incubated for 5 mins prior to acetyl-coenzyme A addition measured after 30 mins by ELISA
Method in brief: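 p300 (15 µg/ml) with […] (H3-H4)2 tetramers. Pre-incubated 5 min with compound or DMSO, then started with 15 µM acetyl-CoA. Run 30 min at 30°C. Lysine acetylation detected by ELISA with a polyclonal anti-acetyllysine antibody.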

[5] = test system: Candida albicans; test: Inhibition of histone acetyltransferase Rtt109 in Candida albicans assessed as inhibition of H3K56 acetylation
[6] = biological target: T1, Lysine-specific demethylase 4A (Homo sapiens, UniProt O75164); test: Inhibition of JMJD2A tudor domain (unknown origin) using histone H4 peptide trimethylated on lysine 20 as substrate
T1 sequence (O75164 whole entry): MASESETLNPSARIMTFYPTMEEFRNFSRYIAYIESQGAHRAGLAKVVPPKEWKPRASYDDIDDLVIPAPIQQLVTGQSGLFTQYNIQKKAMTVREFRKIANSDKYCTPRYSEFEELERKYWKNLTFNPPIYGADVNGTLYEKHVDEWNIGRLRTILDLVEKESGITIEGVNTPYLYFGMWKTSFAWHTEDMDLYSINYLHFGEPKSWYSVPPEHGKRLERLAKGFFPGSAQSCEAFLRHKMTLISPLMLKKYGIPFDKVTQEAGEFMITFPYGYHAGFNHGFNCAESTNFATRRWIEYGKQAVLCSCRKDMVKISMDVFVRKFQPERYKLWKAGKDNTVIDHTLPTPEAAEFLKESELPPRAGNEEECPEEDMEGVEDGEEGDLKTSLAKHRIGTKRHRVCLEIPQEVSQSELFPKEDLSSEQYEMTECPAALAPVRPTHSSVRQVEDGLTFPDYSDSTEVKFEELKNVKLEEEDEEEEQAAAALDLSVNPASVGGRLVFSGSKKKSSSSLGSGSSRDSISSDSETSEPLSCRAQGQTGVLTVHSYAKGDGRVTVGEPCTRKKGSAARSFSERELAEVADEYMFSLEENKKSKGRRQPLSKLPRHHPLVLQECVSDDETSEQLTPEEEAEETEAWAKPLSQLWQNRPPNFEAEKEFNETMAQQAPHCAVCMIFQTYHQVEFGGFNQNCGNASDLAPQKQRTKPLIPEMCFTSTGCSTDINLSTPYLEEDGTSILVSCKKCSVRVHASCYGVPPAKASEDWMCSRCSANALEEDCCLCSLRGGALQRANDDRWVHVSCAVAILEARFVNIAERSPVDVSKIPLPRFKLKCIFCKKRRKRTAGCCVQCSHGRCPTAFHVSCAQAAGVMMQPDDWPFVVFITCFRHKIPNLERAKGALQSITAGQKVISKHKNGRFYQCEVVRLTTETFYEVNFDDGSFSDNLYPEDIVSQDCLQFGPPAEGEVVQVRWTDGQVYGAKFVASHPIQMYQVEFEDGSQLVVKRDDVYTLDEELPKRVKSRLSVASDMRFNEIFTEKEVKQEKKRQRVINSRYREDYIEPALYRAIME

[7] = test system: Candida albicans; test: Inhibition of histone acetyltransferase Rtt109 in Candida albicans assessed as camptothecin-induced DNA damage
[8] = biological target: Histone acetyltransferase RTT109 (Saccharomyces cerevisiae) (UniProt Q07794); test: Inhibition of Vps75-stimulated recombinant Saccharomyces cerevisiae 6xHis-tagged histone acetyltransferase Rtt109 using H3n21 peptide as substrate assessed as release of coenzyme A at […] by ThioGlo1 assay relative to control; design: scale not given: the % may be the effect or the level left
[9] = biological target: Histone acetyltransferase RTT109 (Saccharomyces cerevisiae) (UniProt Q07794); test: Irreversible inhibition of Vps75-stimulated recombinant Saccharomyces cerevisiae 6xHis-tagged histone acetyltransferase Rtt109 using H3n21 peptide as substrate assessed as release of coenzyme A at […] after 4 hrs by 10 fold dilution assay relative to control; design: scale not given: the % may be the effect or the level left
[10] = biological target: T2, Histone acetyltransferase SAS2 (Saccharomyces cerevisiae (strain ATCC 204508 / S288c) (Baker's yeast)) (UniProt P40963); test: Inhibition of Vps75-stimulated recombinant Saccharomyces cerevisiae 6xHis-tagged histone acetyltransferase Rtt109 using H3n21 peptide and acetyl-coenzyme A as substrate assessed as release of coenzyme A at 56 1.3 nM incubated for 5 mins prior to acetyl-coenzyme A addition measured every 2 mins for 10 mins by ThioGlo1 assay relative to control
T2 sequence (whole entry): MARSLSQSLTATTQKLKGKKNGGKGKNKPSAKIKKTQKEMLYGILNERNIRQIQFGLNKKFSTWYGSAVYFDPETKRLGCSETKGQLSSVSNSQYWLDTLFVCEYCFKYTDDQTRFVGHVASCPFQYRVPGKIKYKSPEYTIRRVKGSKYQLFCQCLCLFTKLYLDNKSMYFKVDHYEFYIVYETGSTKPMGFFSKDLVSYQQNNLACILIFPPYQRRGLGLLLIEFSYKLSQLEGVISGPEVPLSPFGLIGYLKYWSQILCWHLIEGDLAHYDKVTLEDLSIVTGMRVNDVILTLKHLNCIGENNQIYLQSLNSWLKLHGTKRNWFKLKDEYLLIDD

Sequence of Histone acetyltransferase RTT109 (Saccharomyces cerevisiae) (Q07794 whole entry, looked up): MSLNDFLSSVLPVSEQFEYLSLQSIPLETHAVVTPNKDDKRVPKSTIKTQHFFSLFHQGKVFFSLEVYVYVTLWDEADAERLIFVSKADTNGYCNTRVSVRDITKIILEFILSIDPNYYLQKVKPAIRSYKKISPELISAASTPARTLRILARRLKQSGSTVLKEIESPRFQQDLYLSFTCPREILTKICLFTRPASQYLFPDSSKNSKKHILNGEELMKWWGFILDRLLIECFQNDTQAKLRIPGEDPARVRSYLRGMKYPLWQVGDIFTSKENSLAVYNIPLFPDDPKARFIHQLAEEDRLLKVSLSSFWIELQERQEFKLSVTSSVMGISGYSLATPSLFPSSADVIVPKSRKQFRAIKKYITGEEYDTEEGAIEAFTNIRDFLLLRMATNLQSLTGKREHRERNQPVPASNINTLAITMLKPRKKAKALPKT
Sequence of Histone acetyltransferase p300 (Homo sapiens) (Q09472 whole entry, the tested form may be a part): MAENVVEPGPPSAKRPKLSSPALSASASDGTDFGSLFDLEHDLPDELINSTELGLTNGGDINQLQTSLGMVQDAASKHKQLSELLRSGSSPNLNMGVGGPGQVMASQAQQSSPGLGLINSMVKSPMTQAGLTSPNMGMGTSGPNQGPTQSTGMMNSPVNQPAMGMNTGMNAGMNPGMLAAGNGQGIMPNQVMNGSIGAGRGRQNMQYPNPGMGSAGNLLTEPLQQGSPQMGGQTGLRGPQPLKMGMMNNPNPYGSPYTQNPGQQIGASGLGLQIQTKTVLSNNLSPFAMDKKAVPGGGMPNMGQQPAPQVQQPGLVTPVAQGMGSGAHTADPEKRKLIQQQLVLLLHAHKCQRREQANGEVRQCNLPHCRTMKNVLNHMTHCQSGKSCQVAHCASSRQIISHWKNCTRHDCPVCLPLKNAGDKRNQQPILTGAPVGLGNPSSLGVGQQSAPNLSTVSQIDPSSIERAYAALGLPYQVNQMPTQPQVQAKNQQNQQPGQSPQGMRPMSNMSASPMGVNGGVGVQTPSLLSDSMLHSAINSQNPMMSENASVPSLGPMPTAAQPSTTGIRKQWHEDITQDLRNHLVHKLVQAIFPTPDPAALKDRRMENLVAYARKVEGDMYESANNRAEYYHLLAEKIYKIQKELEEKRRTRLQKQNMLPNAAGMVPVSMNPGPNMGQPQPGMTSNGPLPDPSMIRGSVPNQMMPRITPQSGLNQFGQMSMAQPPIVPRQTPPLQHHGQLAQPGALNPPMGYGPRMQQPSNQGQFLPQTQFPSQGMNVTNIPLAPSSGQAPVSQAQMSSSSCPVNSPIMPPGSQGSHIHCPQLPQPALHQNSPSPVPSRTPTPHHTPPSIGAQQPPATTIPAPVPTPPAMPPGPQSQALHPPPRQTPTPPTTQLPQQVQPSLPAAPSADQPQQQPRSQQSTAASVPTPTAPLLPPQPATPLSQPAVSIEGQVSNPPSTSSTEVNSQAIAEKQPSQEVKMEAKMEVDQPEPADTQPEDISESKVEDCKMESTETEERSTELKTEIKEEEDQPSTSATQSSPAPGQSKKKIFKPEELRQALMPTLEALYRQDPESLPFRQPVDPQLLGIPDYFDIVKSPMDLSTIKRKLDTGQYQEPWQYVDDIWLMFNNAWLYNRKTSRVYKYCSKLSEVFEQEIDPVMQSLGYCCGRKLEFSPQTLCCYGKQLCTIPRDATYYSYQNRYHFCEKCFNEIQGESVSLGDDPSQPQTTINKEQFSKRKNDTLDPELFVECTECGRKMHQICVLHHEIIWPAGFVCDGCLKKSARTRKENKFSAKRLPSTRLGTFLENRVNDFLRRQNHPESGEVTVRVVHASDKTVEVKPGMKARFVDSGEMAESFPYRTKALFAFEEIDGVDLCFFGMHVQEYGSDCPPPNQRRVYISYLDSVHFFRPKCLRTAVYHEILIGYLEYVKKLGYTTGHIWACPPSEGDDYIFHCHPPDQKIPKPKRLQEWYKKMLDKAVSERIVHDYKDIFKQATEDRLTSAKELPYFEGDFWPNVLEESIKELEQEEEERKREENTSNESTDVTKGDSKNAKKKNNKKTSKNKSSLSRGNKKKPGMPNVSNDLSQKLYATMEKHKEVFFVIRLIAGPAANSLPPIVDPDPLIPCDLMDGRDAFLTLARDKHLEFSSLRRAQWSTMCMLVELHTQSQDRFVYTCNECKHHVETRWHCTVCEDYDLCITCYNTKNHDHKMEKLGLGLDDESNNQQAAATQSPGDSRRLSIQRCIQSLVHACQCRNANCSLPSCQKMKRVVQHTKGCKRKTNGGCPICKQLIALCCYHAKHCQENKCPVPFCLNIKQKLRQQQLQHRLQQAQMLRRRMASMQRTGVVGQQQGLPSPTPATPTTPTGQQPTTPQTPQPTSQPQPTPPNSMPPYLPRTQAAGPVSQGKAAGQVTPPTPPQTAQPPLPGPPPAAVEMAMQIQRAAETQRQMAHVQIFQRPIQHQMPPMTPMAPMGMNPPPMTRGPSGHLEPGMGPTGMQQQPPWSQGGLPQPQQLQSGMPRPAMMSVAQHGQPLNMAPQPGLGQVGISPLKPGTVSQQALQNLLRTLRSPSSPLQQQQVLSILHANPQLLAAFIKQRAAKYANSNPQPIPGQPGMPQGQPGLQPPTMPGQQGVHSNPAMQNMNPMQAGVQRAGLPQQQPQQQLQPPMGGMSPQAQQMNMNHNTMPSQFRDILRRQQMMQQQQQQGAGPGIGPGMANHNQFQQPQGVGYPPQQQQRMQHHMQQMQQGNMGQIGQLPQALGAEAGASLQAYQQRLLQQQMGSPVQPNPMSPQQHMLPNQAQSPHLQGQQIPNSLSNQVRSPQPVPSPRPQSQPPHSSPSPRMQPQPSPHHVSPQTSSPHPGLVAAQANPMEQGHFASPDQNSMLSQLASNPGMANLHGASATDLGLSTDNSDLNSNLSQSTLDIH

Q: How did the inhibition [1] turn out when `CCCC1(c2ccccc2)NC(=O)N(Cc2c(F)cccc2Cl)C1=O` (stereo unspecified) was run?
A: The inhibition was “inactive”.

Q: How did the inhibition [1] turn out when `CC(C)CC1(c2ccccc2)NC(=O)N(CC(=O)NCc2ccc(Cl)cc2Cl)C1=O` (stereo unspecified) was run?
A: Its inhibition is “inactive”.

Q: For `CCCC1(c2ccccc2)NC(=O)N(Cc2ccc(F)cc2Cl)C1=O` (stereo unspecified), which inhibition [1] is on record?
A: Its inhibition is “inactive”.

Q: With `CN(Cc1c(F)cccc1Cl)C(=O)CN1C(=O)NC2(CCCCc3ccccc32)C1=O` (stereo unspecified) as the molecule, how does the inhibition [1] read?
A: The inhibition was “inactive”.

Q: Which inhibition [2] does the source give for `CCC1(c2ccccc2)NC(=O)N(CC(=O)N(C)Cc2c(F)cccc2Cl)C1=O` (stereo unspecified) here?
A: The inhibition was “Active”.

Q: `CC(C)c1ccc(C2(C)NC(=O)N(CC(=O)N(C)Cc3c(F)cccc3Cl)C2=O)cc1` (stereo unspecified) was tested. Which inhibition [1] did it give?
A: The inhibition was “inactive”.

Q: For `CCC1(c2ccc(F)cc2)NC(=O)N(CC(=O)NCc2ccc(Cl)cc2Cl)C1=O` (stereo unspecified), which inhibition [1] is on record?
A: The inhibition was “inactive”.

Q: With `CCCCC1(c2ccccc2)NC(=O)N(CC(=O)NCc2ccc(Cl)cc2Cl)C1=O` (stereo unspecified) as the molecule, how does the inhibition [1] read?
A: Its inhibition is “inactive”.

Q: `CCC[C@]1(c2ccccc2)NC(=O)N(CC(=O)N(C)Cc2c(F)cccc2Cl)C1=O` was tested. Which inhibition [3] did it give?
A: The inhibition was “inactive”.

Q: What about the inhibition [4] of the same molecule?
A: The inhibition was “inactive”.

Q: What about the inhibition [5] of the same molecule?
A: Its inhibition is “inactive”.

Q: What about the pIC50 [6] of the same molecule?
A: The pIC50 was 4.60.

Q: What about the inhibition [7] of the same molecule?
A: The inhibition was “inactive”.

Q: What about the Activity [8] of the same molecule?
A: The Activity was 47%.

Q: What about the Activity [9] of the same molecule?
A: Its Activity is 33%.

Q: And the inhibition [10]?
A: The inhibition was 50%.

Reference: ChEMBL document CHEMBL2384941, “A small molecule inhibitor of fungal histone acetyltransferase Rtt109” (Bioorg Med Chem Lett, 2013)
